Here are results for 8 compounds from ChEMBL document CHEMBL4261643, “Reducing the Lipophilicity of Perfluoroalkyl Groups by CF2-F/CF2-Me or CF3/CH3 Exchange” (J Med Chem, 2018).

Series [1] can be described thus: Aqueous solubility of the compound in phosphate buffer at pH 7.4 after 24 hrs by shake-flask method. The series is classed as physicochemical. Summed up: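 Dried compound equilibrated in aqueous phosphate buffer, pH 7.4, for 24 h at 25 °C. The dissolved portion was separated from the remaining solid and quantified by UPLC/MS/MS. QC samples were included in each run.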

The nature of series [2]: Intrinsic clearance in Han Wistar rat hepatocytes assessed as per million cells preincubated in presence of NADPH for 30 mins and measured up to 120 mins by LC-MS/MS analysis. The series is classed as ADME, cell-based, Hepatocyte. Conditions: read-out: CLH. Summed up: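 Cryopreserved Han Wistar rat hepatocytes at 1x10^6 cells/mL were incubated with compound from DMSO stock at 37 °C. Samples were taken at 0.5, 5, 15, 20, 30, 45, 60, 80, 100 and 120 min and quenched with cold acetonitrile. After centrifugation at 4 °C, substrate disappearance was followed by LC-MS/MS. Clint is expressed in µL/min/10^6 cells.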

Another series addresses hERG (KCNH2) (Homo sapiens, UniProt Q12809). The series can be described thus: Inhibition of human ERG at 10 uM relative to cisapride.
Series [3] can be described thus: Partition coefficient, log D of the compound at pH 7.4 after 30 mins by shake-flask method. The series is classed as physicochemical. Conditions: octanol/water. Summed up:
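Octanol/pH 7.4 buffer shake-flask: compound in buffer plus octanol, shaken 30 min, then centrifuged. The aqueous layer was quantified by LC-UV against the solution before octanol addition to give D7.4. Runs were pools of 10 compounds including three QC compounds (cyclobenzaprine, nicardipine, caffeine).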

A short description of series [4]: Intrinsic clearance in human liver microsomes preincubated in presence of NADPH for 30 mins and measured up to 30 mins by LC-MS/MS analysis. The series is classed as ADME, microsome. As to conditions: read-out: CLH. Summed up: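 Compound from DMSO stock was incubated with human liver microsomes plus NADPH at 37 °C. Aliquots taken at 0.7, 5.8, 11.6, 17.2, 22.7 and 30 min were quenched with cold acetonitrile and centrifuged at 4 °C. Substrate loss was measured by LC-MS/MS, and Clint is given in µL/min/mg. Six isoform-specific P450/FMO marker substrates were included in each run.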
A general note: Liver microsomes are a subcellular fraction often used to study metabolism.

Series [5] is described as follows: Fraction unbound in 10% human plasma after 18 hrs by LC-MS/MS analysis. It is filed as ADME, cell-free. Summed up: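 Compound from DMSO stock was dialysed against buffer in 10% human plasma on a RED device for 18 h. Plasma and buffer samples were quantified by LC-MS/MS against a 7-point calibration curve in plasma. Samples were generally run in singlicate, in pools of up to 10 compounds. Propranolol, metoprolol and warfarin served as reference compounds in each run.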

hERG (KCNH2), sequence (Q12809 whole entry): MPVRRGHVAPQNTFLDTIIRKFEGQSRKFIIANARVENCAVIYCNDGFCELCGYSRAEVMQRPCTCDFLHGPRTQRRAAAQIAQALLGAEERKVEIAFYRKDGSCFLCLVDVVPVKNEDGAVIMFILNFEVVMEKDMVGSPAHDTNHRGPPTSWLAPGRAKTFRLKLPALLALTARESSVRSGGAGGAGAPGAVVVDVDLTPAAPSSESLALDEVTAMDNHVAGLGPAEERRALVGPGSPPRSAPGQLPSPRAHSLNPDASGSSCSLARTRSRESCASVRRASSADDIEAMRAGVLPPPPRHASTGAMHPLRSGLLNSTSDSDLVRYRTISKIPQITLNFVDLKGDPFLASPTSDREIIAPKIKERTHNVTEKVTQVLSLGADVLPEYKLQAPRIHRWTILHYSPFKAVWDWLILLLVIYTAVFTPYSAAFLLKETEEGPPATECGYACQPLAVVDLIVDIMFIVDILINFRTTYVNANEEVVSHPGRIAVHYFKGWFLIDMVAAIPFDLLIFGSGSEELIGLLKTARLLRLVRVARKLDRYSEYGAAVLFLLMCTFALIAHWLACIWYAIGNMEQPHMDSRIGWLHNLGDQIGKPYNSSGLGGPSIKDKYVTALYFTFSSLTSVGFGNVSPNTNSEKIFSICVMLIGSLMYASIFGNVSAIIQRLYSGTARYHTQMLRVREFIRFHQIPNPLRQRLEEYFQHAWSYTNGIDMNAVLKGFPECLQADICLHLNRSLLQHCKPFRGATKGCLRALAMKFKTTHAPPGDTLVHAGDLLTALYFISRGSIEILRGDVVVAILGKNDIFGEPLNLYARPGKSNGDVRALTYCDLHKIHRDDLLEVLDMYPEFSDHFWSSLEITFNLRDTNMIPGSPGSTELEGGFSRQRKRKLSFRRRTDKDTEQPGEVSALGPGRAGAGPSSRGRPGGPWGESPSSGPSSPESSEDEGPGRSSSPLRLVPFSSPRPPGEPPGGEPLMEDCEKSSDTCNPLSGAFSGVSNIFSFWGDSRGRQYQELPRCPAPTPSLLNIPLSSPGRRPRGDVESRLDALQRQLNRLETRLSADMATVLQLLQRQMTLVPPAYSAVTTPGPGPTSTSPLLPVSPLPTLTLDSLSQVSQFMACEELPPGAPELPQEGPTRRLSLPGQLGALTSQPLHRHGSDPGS

As a reminder, the thermodynamic solubility is solubility found after equilibrating the solid with the medium. Broadly, the inhibition is the drop in the measured response relative to a control, in per cent. Lower therefore signals a weak effect. For orientation: logD means the decadic logarithm of the distribution of all forms, ionised or not, between an organic phase and buffer at a given pH. As a reminder, the fraction unbound is free concentration divided by total concentration. For `CN(C)C(=O)CNCCc1cccc(OCC(F)(F)C(F)(F)C(C)(F)F)c1.Cl`, the solubility (thermodynamic) at 24 h in series [1] is 946 µM. Further, the hepatocyte CLint in series [2] was 64 µL/min/1e6 cells. The same compound displayed an inhibition at 10 µM on hERG (KCNH2) of 63%. Besides, the log distribution coefficient (logD) at 0.5 h in series [3] stood at 2.2. Besides, the microsomal CLint in series [4] was determined as 9 µL/min/mg. The same compound registered a free fraction (fraction unbound) at 18 h in series [5] of 0.25.

In series [1], `CN(C)C(=O)CNCCc1cccc(OCCCC(C)(F)F)c1.Cl` registered a solubility (thermodynamic) at 24 h of 1000 µM. For the same compound, in series [2], the hepatocyte CLint was found to be 38 µL/min/1e6 cells. Also, on hERG (KCNH2), testing at 10 µM gave an inhibition of 45%. The compound further gave a logD at 0.5 h in series [3] of 1.7. The microsomal CLint in series [4] came to 7 µL/min/mg. Moreover, the fraction unbound at 18 h in series [5] is 0.49.

Consider `CCCCCOc1cccc(CCNCC(=O)N(C)C)c1.Cl`, for which the solubility (thermodynamic) at 24 h in series [1] was determined as 779 µM. Further, the hepatocyte CLint in series [2] came out at 91 µL/min/1e6 cells. The compound further registered an inhibition at 10 µM at hERG (KCNH2) of 70%. Besides, the logD at 0.5 h in series [3] is 2.3. Further, in series [4], the microsomal CLint came to 29 µL/min/mg. Further, the fraction unbound at 18 h in series [5] is 0.23.

In series [1], `CN(C)C(=O)CNCCc1cccc(OCC(F)(F)C(F)(F)C(F)(F)C(F)(F)F)c1.Cl` displayed a solubility (thermodynamic) at 24 h of 955 µM.

The compound `CN(C)C(=O)CNCCc1cccc(OCCC(C)(F)F)c1.Cl` gave a solubility (thermodynamic) at 24 h in series [1] of 960 µM. Also, in series [2], the hepatocyte CLint was 34 µL/min/1e6 cells. Besides, the inhibition at 10 µM against hERG (KCNH2) was 35%. Besides, the pH-dependent lipophilicity (logD) at 0.5 h in series [3] was found to be 1.1. Besides, in series [4], the microsomal CLint was found to be 7 µL/min/mg. Besides, in series [5], the fraction unbound at 18 h turned out to be 0.62.

On to `CN(C)C(=O)CNCCc1cccc(OCC(F)(F)C(C)(F)F)c1.Cl`, for which, in series [1], the solubility (thermodynamic) at 24 h is 929 µM. In addition, the hepatocyte CLint in series [2] amounted to 32 µL/min/1e6 cells. Also, the inhibition at 10 µM against hERG (KCNH2) turned out to be 41%. This compound also showed a pH-dependent lipophilicity (logD) at 0.5 h in series [3] of 1.6. Further, the microsomal CLint in series [4] amounted to 10 µL/min/mg. The compound further yielded a fraction unbound at 18 h in series [5] of 0.51.

For the compound `CN(C)C(=O)CNCCc1cccc(OCC(F)(F)C(F)(F)C(F)(F)F)c1.Cl`, the thermodynamic solubility at 24 h in series [1] worked out at 952 µM. Besides, the hepatocyte CLint in series [2] was 20 µL/min/1e6 cells. On hERG (KCNH2), this compound came in with an inhibition at 10 µM of 57%. In series [3], this compound gave a log distribution coefficient (logD) at 0.5 h of 2.5. In series [4], the microsomal CLint was 8 µL/min/mg. For the same compound, the fraction unbound at 18 h in series [5] is 0.2.

Consider `CCCCOc1cccc(CCNCC(=O)N(C)C)c1.Cl`, for which the solubility (thermodynamic) at 24 h in series [1] came out at 782 µM. In series [2], the hepatocyte CLint was 82 µL/min/1e6 cells. On hERG (KCNH2), the inhibition at 10 µM was determined as 31%. For the same compound, the logD at 0.5 h in series [3] worked out at 1.8. Besides, the microsomal CLint in series [4] came to 13 µL/min/mg. Besides, in series [5], the unbound share (fraction unbound) at 18 h turned out to be 0.45.
